Hits are enriched below; roughly 3.3% of the tested compounds scored in any of these assays.
HTR1E agonist: agonists of human 5-HT1E serotonin receptor; P28566; CHO 5-HT1E Ga15 NFAT-bla reporter, FRET; 0% DMSO wells, 100% control agonist wells; activation, % at 6 µM; 65,000 tested, 0.69% active; AID 574;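 active = activation above a set limit, the screen-wide mean activation plus 3 SD, cut at about 8.5% in these data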;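 also: 100% = positive control agonist at 1 µM giving full maximal response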
5-HT1A blocker: 5-HT1a (human) receptor antagonism. P08908. CHO 5-HT1a Ga15 NFAT-bla reporter, antagonist mode. inhibition, % at 10 µM. 62,000 tested, 0.68% active. AID 612;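 active = inhibition above the mean of all tested compounds plus 3 SD, cut at about 43% in these data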;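 also: receptor stimulated by 5-CT agonist at 100 nM near EC80; beta-lactamase reporter measured by ratiometric fluorescence of a cleavable substrate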
Target sequence (P08908 whole entry, looked up): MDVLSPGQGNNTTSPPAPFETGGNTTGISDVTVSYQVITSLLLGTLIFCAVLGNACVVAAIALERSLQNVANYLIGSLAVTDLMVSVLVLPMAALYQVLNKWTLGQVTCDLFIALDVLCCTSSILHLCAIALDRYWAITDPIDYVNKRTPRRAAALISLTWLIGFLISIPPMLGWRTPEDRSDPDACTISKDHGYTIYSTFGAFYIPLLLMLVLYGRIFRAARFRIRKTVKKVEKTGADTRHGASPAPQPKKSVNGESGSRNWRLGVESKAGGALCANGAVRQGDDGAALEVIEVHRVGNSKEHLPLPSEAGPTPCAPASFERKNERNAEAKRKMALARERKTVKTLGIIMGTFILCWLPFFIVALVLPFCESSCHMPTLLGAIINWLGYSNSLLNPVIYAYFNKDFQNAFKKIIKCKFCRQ
5HT1a ag: agonists of human 5-HT1a serotonin receptor | P08908 | CHO 5-HT1a Ga15 NFAT-bla reporter, FRET ratio; 0% basal, 100% maximal reference agonist | activation, % at 10 µM | 65,000 tested, 0.56% active | AID 567;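 active = activation above the screen-wide mean activation plus 3 SD, cut at about 19% in these data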;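 also: 0% = DMSO wells and 100% = 5-CT at EC100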
5HT1E antag: 5-HT1E (human) receptor antagonism; P28566; CHO 5-HT1E Ga15 NFAT-bla reporter, FRET, antagonist; inhibition, % at 6 µM; 65,000 tested, 0.99% active;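 active = inhibition above a set limit, the mean inhibition across every tested compound plus 3 SD, cut at about 29% in these data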;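 also: signal is the 460 over 535 nm emission ratio of beta-lactamase substrate; 0% = agonist plus DMSO wells and 100% = wells without agonist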
HEK293 NFkB inh: lowers PMA/ionomycin-induced NF-kB signal in HEK293 cells. HEK-293 NF-kB luciferase reporter, luminescence. inhibition, % at 3 µM. 62,000 tested, 0.21% active. AID 465;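 active = inhibition above the mean of all tested compounds plus 3 SD, cut at about 40% in these data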;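 also: 0% = stimulated DMSO wells and 100% = 10 µM reference inhibitor 5653914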
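System – HEK-293 cells with stable firefly luciferase reporter driven by four HIV NF-kB elements · Doses – one dose, 3 µM · Schedule – 1 h compound pre-incubation, 16 h PMA/ionomycin at 37 °C · Technique – luminescence from luciferase substrate reagent · Measure – percent inhibition normalized per plate to DMSO and reference-inhibitor controls · Replicates – tested once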
Jurkat viability: reduces viability or proliferation of Jurkat cells. Jurkat E6.1 viability, ATP luminescence, 48 h. inhibition, % at 4 µM. 56,000 tested, 1.2% active. AID 463;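 active = inhibition above the mean inhibition of all tested compounds plus 3 SD, cut at about 28% in these data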
Active calls of the source: *; x = no result shown.

SMILES | HTR1E agonist | 5-HT1A blocker | 5HT1a ag | 5HT1E antag | HEK293 NFkB inh | Jurkat viability
C=CCn1c(SCC(=O)Nc2sccc2C(N)=O)nc2sc(C)c(C)c2c1=O | 0.7 | -0.8 | 6.1 | 33.2* | -2.0 | -5.8
CCC(=O)Nc1nonc1-c1nc2ccccc2n1Cc1ccc(Cl)c(Cl)c1 | -0.1 | -7.3 | -4.7 | 2.0 | 15.2 | -4.2
Cc1cccc(NC(=O)C2CCCN(c3nc(C)cc(C)n3)C2)c1 (configuration not stated) | 13.2* | -2.0 | 0.3 | -5.7 | -0.5 | -7.4
CN(C)c1nc(Oc2ccc(=O)[nH]n2)nc(N2CCCCC2)n1 | 0.2 | -2.7 | -1.2 | -5.9 | 9.6 | x
Nc1ccc(C(=O)c2ccccc2C(=O)O)cc1Cl | 0.4 | 3.1 | 0.2 | -8.6 | 6.8 | -5.7
COC(=O)c1ccccc1S(=O)(=O)Nc1ccc(OC)nc1 | 0.1 | -7.2 | -0.1 | 5.3 | 17.2 | -2.0
Cc1c(CN2CCN(c3cccc(C(F)(F)F)c3)CC2)c(=O)n(-c2ccccc2)n1C | 60.3* | 1.4 | 1.0 | 2.2 | 17.2 | 4.5
CCn1c(SC(C)C(=O)OC)nnc1-c1c[nH]c2ccccc12 (configuration not stated) | 0.5 | -2.4 | -1.9 | 1.2 | 5.7 | -7.9
Fc1ccccc1/C=N/n1cnnc1 | -0.1 | x | 2.1 | -8.4 | x | x
Cc1ccc2[nH]c3c(N4CCN(Cc5ccc6c(c5)OCO6)CC4)ncnc3c2c1 | 3.6 | x | 3.7 | 16.1 | x | x
CCn1c(=O)cc(C(=O)OC)sc1=Nc1ccc(F)c(F)c1 | 0.6 | 5.8 | 0.2 | 38.2* | 19.4 | 9.7
Brc1cccc(-c2nnc(SCc3nc4ccccc4[nH]3)o2)c1 | -0.2 | 7.7 | -1.2 | 28.6* | 17.9 | 4.5
O=C(CN(Cc1ccccc1F)C(=O)Cn1nnc(-c2cccs2)n1)NCC1CCCO1 (configuration not stated) | -0.3 | -4.5 | -0.1 | 1.5 | -0.5 | -3.5
Nc1nonc1-c1nc2ccccc2n1Cc1ccc(F)cc1Cl | 0.3 | 62.7* | -3.4 | 18.5 | -0.9 | 4.2
O=C(NCc1cccnc1)NC1(C(F)(F)F)Oc2ccc(Cl)cc2O1 (configuration not stated) | 0.0 | 33.3 | -3.2 | 4.2 | 16.4 | 44.7*
CC(C)c1cc(C(=O)Nc2cc(Cl)ccc2O)no1 | -0.6 | 18.7 | -5.5 | 3.7 | -35.0 | 54.5*
OCCN1CCN(Cc2cccc(Oc3ccc(Cl)cc3)c2)CC1 | 10.1* | 1.0 | -0.1 | 7.8 | 9.6 | -0.3
COCCNC(=O)CS(=O)Cc1nc(-c2ccc(OC)cc2)oc1C (configuration not stated) | -0.3 | 2.2 | -2.2 | -16.5 | 9.5 | -8.6
COc1ccccc1/C=C/CN1CCOCC1 | 0.7 | -9.4 | -1.0 | -4.2 | 0.4 | 4.5
Cc1cc(NC(=O)CSc2nc(-c3ccco3)cc(C(F)(F)F)n2)no1 | -1.8 | 59.1* | -1.1 | 67.7* | 26.4 | 59.4*
COc1cc(C2C(C#N)=C(N)Oc3cc(N)ccc32)cc(OC)c1OC (configuration not stated) | -0.4 | x | 0.8 | 56.9* | x | x
COc1ccccc1N1CCN(CCOc2c(OC)cccc2OC)CC1 | 30.3* | x | 1.6 | 14.3 | x | x
CC(C)CC(NS(=O)(=O)c1ccc2c(c1)oc(=O)n2C)C(=O)NCc1cccnc1 (configuration not stated) | 0.2 | -17.8 | -1.9 | -1.7 | 13.5 | 0.8
c1ccc(-c2csc3ncn4cnnc4c23)cc1 | -0.5 | 9.1 | -1.6 | 31.7* | -5.5 | -2.4
CSc1ccc(S(=O)(=O)Nc2ccc3c(c2)OCCO3)cc1 | 1.3 | 8.2 | -2.9 | 8.7 | 16.0 | 8.0
SMILES | HTR1E agonist | 5-HT1A blocker | 5HT1a ag | 5HT1E antag | HEK293 NFkB inh | Jurkat viability
CCCC(C)C1C(C#N)=C(N)Oc2cc(C)oc(=O)c21 (configuration not stated) | 2.1 | -4.1 | -0.4 | 2.1 | 9.7 | -0.3
CCOCCn1c(CN2CCOCC2)nc2c1c(=O)[nH]c(=O)n2C | -0.2 | 2.8 | -4.1 | 1.9 | 1.1 | -5.4
CCOc1ccc(C2CC(c3ccc(F)cc3)n3ncnc3N2)cc1 (configuration not stated) | 0.5 | 10.6 | -0.1 | 9.1 | 5.3 | 7.6
N#CC(C#N)=c1ccc2c(c1)NC1(CCCCC1)N=2 | 0.7 | 31.4 | -1.4 | 1.9 | 26.1 | 42.4*
CC1CN(c2nnnn2-c2ccccc2)CC(C)O1 (configuration not stated) | 53.6* | -6.2 | -1.4 | -7.4 | 8.8 | -5.7
CCCCNC(=O)CCC(=O)Nc1ncc(-c2ccc(C)cc2)n1C | 0.7 | -2.8 | -2.5 | 19.7 | -4.8 | -3.2
COc1ccc(N2C(=O)CCC(C(=O)NCc3ccccn3)C2c2ccc(OC)c(OC)c2)cc1 (configuration not stated) | -0.8 | -2.0 | -1.7 | 5.9 | 0.5 | x
O=C(CN(C(=O)CSc1nnc(COc2ccccc2)o1)c1ccc(F)cc1)NC1CCCCC1 | 1.3 | 13.3 | -2.2 | -5.7 | 5.6 | -6.6
OCCOCCn1c2ccccc2c2ccccc21 | 0.4 | 12.2 | 1.2 | -0.5 | 13.7 | 3.6
CCOc1ccccc1C(=O)N1CCN(c2cccc(Cl)c2)CC1 | 0.7 | 69.7* | 0.3 | 69.8* | 39.9* | 98.0*
CC1(C)CC(=O)CC(C)(C)N1OC(=O)c1ccncc1 | -0.2 | 0.9 | -3.4 | 1.0 | 3.7 | 0.9
CCOC(=O)c1ccc(N=c2sc(C(=O)OC)cc(=O)n2Cc2ccco2)cc1 | 0.3 | 29.8 | -2.1 | 11.9 | 12.0 | 8.2
COc1ccc(CNC(=O)c2cccc3c2C(=O)N(Cc2cccnc2)C3)cc1 | 0.8 | -3.2 | 0.0 | 17.4 | 4.1 | -0.1
CCOC(=O)c1cnn(CCOC(=O)Cc2cccs2)c1NC(=O)Cc1cccs1 | -0.4 | 5.8 | 0.0 | 0.2 | -2.6 | -3.2
Cc1cc(C(C)(C)C)cc(C)c1CC1=NCCN1 | 89.1* | x | 43.4* | -3.2 | x | x
C=CCNC(=O)C1CCCN(S(C)(=O)=O)C1 (configuration not stated) | 14.2* | 2.7 | -0.3 | 4.6 | -7.5 | 0.7
Cc1cc(C)n(-c2nncn2/N=C/c2ccccc2F)n1 | -1.6 | 54.7* | -1.9 | 12.4 | 15.9 | 3.6
CCC(Oc1ccccc1)C(=O)N1CCC(C(N)=O)CC1 (configuration not stated) | 0.2 | 7.2 | 20.1* | -10.8 | 1.7 | -4.8
O=C(c1cccc(F)c1)N1CCN(c2cccc(C(F)(F)F)c2)CC1 | 0.8 | 4.0 | 0.6 | -5.5 | 3.5 | -4.2
Cc1ccc2c(c1)[nH]c1c(N3CCN(Cc4ccccc4)CC3)ncnc12 | 0.8 | 23.9 | -1.2 | 8.6 | 10.4 | 33.5*
O=c1[nH]c(N2CCCCC2)nc2c1CCCC2 | 0.9 | -17.7 | -5.6 | -3.8 | -2.7 | -6.2
